Results published in ChEMBL document CHEMBL1135632, “Synthesis and investigation of conformationally restricted analogues of lavendustin A as cytotoxic inhibitors of tubulin polymerization” (J Med Chem, 2002).

How the values were obtained:
Homo sapiens [1] = organism: Homo sapiens; experiment: Cytotoxicity against ovarian OVCAR-3; assay type: functional
Summary of the method: (§1)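 NCI human cancer cell line screen. Compounds were tested from 10^-4 to 10^-8 M, and GI50 was taken as the concentration giving 50% growth inhibition. Agents whose mean graph midpoint across about 55 lines was 10 μM or less on the first determination were assayed a second time, with standard deviations calculated. Agents above 10 μM were not evaluated further.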

Homo sapiens [2] = organism: Homo sapiens; experiment: Cytotoxicity against lung HOP-62; assay type: functional; summary of the method: as §1
Homo sapiens [3] = organism: Homo sapiens; experiment: Cytotoxicity against melanoma UACC-62; assay type: functional; summary of the method: as §1
Homo sapiens [4] = organism: Homo sapiens; experiment: Cytotoxicity against renal SN12C; assay type: functional; summary of the method: as §1
Tubulin = Tubulin (Bos taurus, UniProt Q6B856+Q862L2+Q862F3); experiment: Inhibition of tubulin polymerization at concentration 10 uM; assay type: functional
[5] = (§2) Cytotoxicity against leukemia CCRF-CEM; assay type: functional; settings: Homo sapiens; summary of the method: as §1
Homo sapiens [6] = organism: Homo sapiens; experiment: Cytotoxicity against CNS SF-539; assay type: functional; settings: CNSSF-539; summary of the method: as §1
Homo sapiens [7] = organism: Homo sapiens; experiment: Cytotoxicity against prostate DU-145; assay type: functional; settings: DU-145, Prostate gland; summary of the method: as §1
Homo sapiens [8] = organism: Homo sapiens; experiment: Cytotoxicity against breast MDA-MB-435; assay type: functional; summary of the method: as §1
Homo sapiens [9] = organism: Homo sapiens; experiment: Cytotoxicity against colon HCT116; assay type: functional; settings: HCT-116; summary of the method: as §1
[10] = as §2; assay type: cell-based; settings: human, CCRF-CEM leukemia cells
Tubulin (Bos taurus) = experiment: Inhibition of tubulin polymerization at concentration 10 uM

`CCCCCCNC(=O)c1cc(NCc2cc(O)ccc2O)ccc1O` showed a GI50 (Homo sapiens [1]) of 4 µM, a GI50 (Homo sapiens [2]) of 19 µM and a GI50 (Homo sapiens [3]) of 12 µM. The GI50 (Homo sapiens [4]) was 6.1 µM, the IC50 (Tubulin) was 3.6 µM and the GI50 [5] was 0.56 µM. For the same molecule, the GI50 (Homo sapiens [6]) was 2.3 µM, the GI50 (Homo sapiens [7]) was 15 µM and the GI50 (Homo sapiens [8]) was 15 µM. For the same molecule, the GI50 (Homo sapiens [9]) was 17 µM.

Work on `O=C(NCCc1ccccc1)c1cc(NCc2cc(O)ccc2O)ccc1O` yielded a GI50 (Homo sapiens [1]) of 7.7 µM, a GI50 (Homo sapiens [2]) of 20 µM and a GI50 (Homo sapiens [3]) of 14 µM. It also gave a GI50 (Homo sapiens [4]) of 18 µM, an IC50 (Tubulin) of 3.6 µM and a GI50 [5] of 2.7 µM. For the same molecule, the GI50 (Homo sapiens [6]) was 17 µM, the GI50 (Homo sapiens [7]) was 16 µM and the GI50 (Homo sapiens [8]) was 19 µM. It also gave a GI50 (Homo sapiens [9]) of 18 µM.

In the case of `Oc1ccc(O)c(CNc2ccc(O)c(/C=C/CCc3ccccc3)c2)c1`, the GI50 (Homo sapiens [1]) is reported as 20.4 µM, the GI50 (Homo sapiens [2]) is reported as 35.4 µM and the GI50 (Homo sapiens [3]) is reported as 18 µM. The GI50 (Homo sapiens [4]) was 21.4 µM, the IC50 (Tubulin) was 7.2 µM and the GI50 [5] was 1.1 µM. It also gave a GI50 (Homo sapiens [6]) of 16.3 µM, a GI50 (Homo sapiens [7]) of 18.7 µM and a GI50 (Homo sapiens [8]) of 5.7 µM. It also gave a GI50 (Homo sapiens [9]) of 30.4 µM.

In the case of `COc1ccc(NCc2cc(O)ccc2O)c2c1C(=O)N(CCc1ccc(F)cc1)C2`, the GI50 (Homo sapiens [1]) is reported as 8.4 µM, the GI50 (Homo sapiens [2]) is reported as 31.4 µM and the GI50 (Homo sapiens [3]) is reported as 19.1 µM. The GI50 (Homo sapiens [4]) was 20.4 µM, the IC50 (Tubulin) was 5.9 µM and the GI50 [5] was 3.4 µM. It also gave a GI50 (Homo sapiens [6]) of 14.4 µM, a GI50 (Homo sapiens [7]) of 16.1 µM and a GI50 (Homo sapiens [8]) of 14 µM. It also gave a GI50 (Homo sapiens [9]) of 20.4 µM.

Molecule `O=c1oc2ccc(NCc3cc(O)ccc3O)cc2c(=O)n1CCc1ccc(F)cc1` has a GI50 (Homo sapiens [1]) of 2.8 µM, a GI50 (Homo sapiens [2]) of 17.2 µM and a GI50 (Homo sapiens [3]) of 7 µM. It also gave a GI50 (Homo sapiens [4]) of 6.6 µM, an IC50 (Tubulin) of 6.8 µM and a GI50 [5] of 0.78 µM. For the same molecule, the GI50 (Homo sapiens [6]) was 5.1 µM, the GI50 (Homo sapiens [7]) was 17.7 µM and the GI50 (Homo sapiens [8]) was 4.9 µM. It also gave a GI50 (Homo sapiens [9]) of 4.2 µM.

Molecule `Oc1ccc(O)c(CNc2ccc(O)c(/C=C\CCc3ccccc3)c2)c1` has a GI50 (Homo sapiens [1]) of 21.9 µM, a GI50 (Homo sapiens [2]) of 20.5 µM and a GI50 (Homo sapiens [3]) of 15.9 µM. It also gave a GI50 (Homo sapiens [4]) of 17.8 µM, an IC50 (Tubulin) of 3.7 µM and a GI50 [5] of 0.7 µM. The GI50 (Homo sapiens [6]) was 11.6 µM, the GI50 (Homo sapiens [7]) was 34 µM and the GI50 (Homo sapiens [8]) was 17.1 µM. The GI50 (Homo sapiens [9]) was 19.3 µM.

With `O=C1c2c(O)ccc(NCc3cc(O)ccc3O)c2CN1CCc1ccccc1` the GI50 (Homo sapiens [1]) was 6.2 µM, the GI50 (Homo sapiens [2]) was 26.8 µM and the GI50 (Homo sapiens [3]) was 10.1 µM. It also gave a GI50 (Homo sapiens [4]) of 12.9 µM, an IC50 (Tubulin) of 7.4 µM and a GI50 [5] of 2.3 µM. The GI50 (Homo sapiens [6]) was 23.1 µM, the GI50 (Homo sapiens [7]) was 14.5 µM and the GI50 (Homo sapiens [8]) was 14.8 µM. For the same molecule, the GI50 (Homo sapiens [9]) was 19.9 µM.

Work on `O=c1oc2ccc(NCc3cc(O)ccc3O)cc2c(=O)n1CCc1ccccc1` yielded a GI50 (Homo sapiens [1]) of 3.6 µM, a GI50 (Homo sapiens [2]) of 21.4 µM and a GI50 (Homo sapiens [3]) of 6 µM. It also gave a GI50 (Homo sapiens [4]) of 9.6 µM, an IC50 (Tubulin) of 8.3 µM and a GI50 [10] of 1.3 µM. The GI50 (Homo sapiens [6]) was 8.9 µM, the GI50 (Homo sapiens [7]) was 15.3 µM and the GI50 (Homo sapiens [8]) was 5.6 µM. It also gave a GI50 (Homo sapiens [9]) of 4.6 µM.

Work on `CCCCCCn1c(=O)oc2ccc(NCc3cc(O)ccc3O)cc2c1=O` yielded a GI50 (Homo sapiens [1]) of 1.7 µM, a GI50 (Homo sapiens [2]) of 14.8 µM and a GI50 (Homo sapiens [3]) of 3.2 µM. For the same molecule, the GI50 (Homo sapiens [4]) was 4.2 µM, the IC50 (Tubulin) was 6 µM and the GI50 [5] was 0.27 µM. It also gave a GI50 (Homo sapiens [6]) of 2.4 µM, a GI50 (Homo sapiens [7]) of 13.8 µM and a GI50 (Homo sapiens [8]) of 3.9 µM. It also gave a GI50 (Homo sapiens [9]) of 3.2 µM.

Work on `O=C1c2c(O)ccc(NCc3cc(O)ccc3O)c2CN1CCc1ccc(F)cc1` yielded a GI50 (Homo sapiens [1]) of 8.8 µM, a GI50 (Homo sapiens [2]) of 19.6 µM and a GI50 (Homo sapiens [3]) of 13.3 µM. It also gave a GI50 (Homo sapiens [4]) of 16 µM, an IC50 (Tubulin) of 5.9 µM and a GI50 [5] of 1.8 µM. The GI50 (Homo sapiens [6]) was 14.4 µM, the GI50 (Homo sapiens [7]) was 24.6 µM and the GI50 (Homo sapiens [8]) was 15.6 µM. For the same molecule, the GI50 (Homo sapiens [9]) was 18.7 µM.

`COc1ccc(NCc2cc(O)ccc2O)c2c1C(=O)N(CCc1ccccc1)C2` gave an IC50 (Tubulin (Bos taurus)) of 9.5 µM.

In the case of `O=C(NCCc1ccc(F)cc1)c1cc(NCc2cc(O)ccc2O)ccc1O`, the GI50 (Homo sapiens [1]) is reported as 0.15 µM, the GI50 (Homo sapiens [2]) is reported as 0.28 µM and the GI50 (Homo sapiens [3]) is reported as 0.41 µM. For the same molecule, the GI50 (Homo sapiens [4]) was 0.58 µM, the IC50 (Tubulin) was 4 µM and the GI50 [5] was 0.22 µM. It also gave a GI50 (Homo sapiens [6]) of 0.32 µM, a GI50 (Homo sapiens [7]) of 0.27 µM and a GI50 (Homo sapiens [8]) of 0.047 µM. The GI50 (Homo sapiens [9]) was 0.33 µM.
